High-throughput results: PubChem, several laboratories
Compounds with a hit are over-represented: about 1.5% of the library has one in this group of screens.
UBC13 polyUb: human UBC13 polyubiquitination inhibition. P61088. UBC13 polyubiquitin chain formation, TR-FRET. inhibition, % at 20 µM. actives 0.47% (n = 330,000). AID 485273; in the data active = inhibition above about 45%, passing the limit was not always enough
PREPL inh: human PREPL enzyme inhibition; Q4J6C6; recombinant PREPL, fluorescence polarization activity-based probe; inhibition, % at 5.96 µM; actives 0.68% (n = 320,000); in the data active = inhibition above about 43%;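 note: 0% = enzyme with DMSO and 100% = wells lacking enzyme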
Target sequence (Q4J6C6 whole entry, looked up): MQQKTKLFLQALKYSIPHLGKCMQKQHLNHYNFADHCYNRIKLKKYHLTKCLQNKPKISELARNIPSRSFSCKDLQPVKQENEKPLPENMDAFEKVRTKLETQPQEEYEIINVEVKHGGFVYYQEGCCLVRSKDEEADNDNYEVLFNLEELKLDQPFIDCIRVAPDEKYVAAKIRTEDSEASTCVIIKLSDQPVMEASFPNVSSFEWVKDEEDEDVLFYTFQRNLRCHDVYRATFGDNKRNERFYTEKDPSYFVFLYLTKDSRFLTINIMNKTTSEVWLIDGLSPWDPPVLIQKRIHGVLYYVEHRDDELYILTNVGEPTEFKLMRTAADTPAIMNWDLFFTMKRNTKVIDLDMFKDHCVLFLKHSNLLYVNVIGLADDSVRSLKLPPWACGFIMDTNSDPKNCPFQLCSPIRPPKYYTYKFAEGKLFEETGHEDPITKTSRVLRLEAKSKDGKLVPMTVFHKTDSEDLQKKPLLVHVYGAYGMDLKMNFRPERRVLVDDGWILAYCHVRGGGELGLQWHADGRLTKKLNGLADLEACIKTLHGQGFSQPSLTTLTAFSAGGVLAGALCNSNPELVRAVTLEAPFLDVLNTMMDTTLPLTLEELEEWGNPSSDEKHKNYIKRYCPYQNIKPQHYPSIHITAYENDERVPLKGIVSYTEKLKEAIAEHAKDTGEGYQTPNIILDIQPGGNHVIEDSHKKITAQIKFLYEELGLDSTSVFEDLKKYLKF
Apaf-1 inh: human Apaf-1 inhibition; O14727; reconstituted apoptosome caspase-3 activity, DEVD-Rh110 fluorescence; inhibition, % at 20 µM; actives 0.71% (n = 330,000); AID 489030; active = inhibition of at least 40% at 20 µM;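 note: plate controls were DMSO wells for no effect and DEVD-CHO caspase inhibitor wells for full effect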
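Assay system: Apoptosome proteins | Medium: pH 7.5 Hepes buffer with CHAPS, BSA, DTT | Also added: Cytochrome c and DEVD-Rh110 substrate | Times: 30 min plus 50 min, RT | Detection: Rhodamine 110 fluorescence at Ex 480/Em 540 nm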
UCH37 DUB inh: blocks the human deubiquitinase UCH37 | Q9Y5K5 | purified proteasome/UCH37, Ub-AMC cleavage fluorescence | inhibition, % (test concentration not listed) | actives 0.33% (n = 330,000) | AID 588478;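 active = mean inhibition over replicate wells above about 20%, limit read from the data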;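 note: 0% = compound-free wells with enzyme and 100% = wells lacking proteasome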
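System: Proteasome-associated human UCH37 deubiquitinase; Input: 0.15 nM proteasome in added enzyme buffer; Also added: Ub-AMC substrate from 1 µM stock; Incubation: 30 min compound-proteasome preincubation then 25 min substrate reaction, room temperature; Detection: fluorescence, ex 355 nm, em 460 nm; Read-out: % inhibition of Ub-AMC cleavage fluorescence; Benchmarks: no-proteasome and no-compound wells.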
Apaf-1 inh conf2: Apaf-1 inhibition, single-dose confirmed; shares compounds with Apaf-1 inh; inhibition, % at 20 µM; reconstituted apoptosome, caspase-3 DEVD-Rh110 fluorescence; actives 25% (n = 1,800); AID 504614;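 active = mean inhibition of at least 40% at 20 µM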;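 note: plate controls were DMSO wells for no effect and DEVD-CHO caspase inhibitor control wells for full effect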
Rh110 interf inh: counter-screen for Apaf-1 inhibitors: fluorescence interference | activation (fluorescence interference), % at 20 µM | shares compounds with Apaf-1 inh | Rh110 fluorescence interference, quenched caspase reaction | 1,800 tested, under 10 active;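 active = signal rise of 40% or more at 20 µM, treated as a fluorescence artifact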
Apaf1 inh interf: Apaf-1 inhibitor counter-screen fluorescence artifact; shares compounds with Apaf-1 inh; fluorescence interference counterscreen, Apaf-1 assay format; IC50, µM; 460 tested, under 10 active; call rule not given here
* hit, by the source's call; i = inactive; x = no result given.

SMILES | UBC13 polyUb | PREPL inh | Apaf-1 inh | UCH37 DUB inh | Apaf-1 inh conf2 | Rh110 interf inh | others
O=[N+]([O-])c1cc(C=NNc2nc(N3CCOCC3)nc(N3CCOCC3)n2)ccc1Cl | x | x | x | 4 | x | x
CC(C)c1c(C(=O)NN=Cc2ccc(OCc3ccc(F)cc3)cc2)nnn1-c1nonc1N | x | x | x | -3 | x | x
Cc1[nH]c2ccccc2c1C(C#N)(C#N)C1C(=O)c2ccccc2C1=O | -178 | 23 | 73* | -3 | 45* | 0 | Apaf1 inh interf=>100
Cc1ccccc1N=Cc1cc2c(cc1[N+](=O)[O-])OCO2 | -15 | 8 | 8 | 5 | x | x
Cc1cccc(NC(=O)c2sc3nc4c(c(-c5cccs5)c3c2N)CN(C)CC4)c1 | -57 | 41 | 50* | -9 | 24 | 13
Cc1cccc(N(Cc2ccccc2)C(=O)C2CCN(C(=O)c3ccccc3C)CC2)c1 | 13 | 17 | 48* | 2 | 37 | 9
Cc1cc(NC(=O)CSCC(=O)Nc2ccc(Cl)c(C(F)(F)F)c2)no1 | 6 | 5 | -1 | 4 | x | x
CCN1CCN(Cc2ccc(NC(=O)c3cc(NC(=O)C4=NN(c5ccccc5)C(=O)C4)cc(OC)c3)cc2C(F)(F)F)CC1 | 0 | -7 | 51* | 0 | 21 | 12
COc1ccc2c(c1)Cc1sc(NC(C)=O)nc1-2 | -16 | 18 | 73* | 7 | 16 | -4
CCOC(=O)c1c(N)n(CCOC(=O)c2cccs2)c2nc3ccccc3nc12 | -24 | 8 | 95* | i | 10 | 9
CON=C(Cn1ncc(NC2CCCCC2)c(Br)c1=O)c1ccc(Cl)cc1 | x | x | x | 1 | x | x
COc1ccc(C(=O)OCCc2sc[n+](CC(=O)c3ccccc3)c2C)cc1 | 3 | 26 | 27 | 1 | x | x
N#Cc1c(NCCO)nc(NCc2ccccc2)c2c1CCN(Cc1ccccc1)C2 | -17 | 24 | 60* | -26 | 25 | 12
COc1ccc(C=NNC(=O)c2ccccc2OC)cc1COc1ccccc1C | x | x | x | -7 | x | x
NC(N)=NC(N)=Nc1cccc2ccccc12 | 0 | 13 | 83* | 4 | 11 | 5
C=CCNC(C(=O)Nc1cccc(OC)c1)c1ccccc1 (stereo not drawn) | 0 | 7 | 43* | 3 | -6 | 3
COc1cc(OC)c2c(-c3ccccc3)cc(=O)oc2c1C(CCN1CCOCC1)c1ccc2c(c1)OCO2 (stereo not drawn) | x | x | 42* | -5 | 9 | -2
O=C1N/C(=C\c2ccc(O)cc2)C(=O)c2ccccc21 | -48 | 11 | 97* | 87* | 74* | 0 | Apaf1 inh interf=>100
COc1ccc2[nH]c3c(c2c1)CCN1C(=O)C(CC(=O)NCCC2=CCCCC2)C[C@H](C(=O)N2CCOCC2)[C@@]31CCC1CCCC1 (stereo partly drawn) | x | x | 44* | 1 | 29 | 16
O=C(NC(NC1CCS(=O)(=O)C1)C(=O)c1cccs1)c1ccccc1 (stereo not drawn) | 5 | 0 | -10 | 2 | x | x
COc1ccc(C2=NN(c3ccccc3)C(=O)/C2=C\c2ccc(O)c(OC)c2)cc1 | -144 | -3 | 90* | 4 | 17 | 4
Oc1cccc(NC(=S)Nc2ccc(SC(F)F)cc2)c1 | 7 | 2 | -9 | 2 | x | x
Cc1cc2c(cc1C)C(=NNC(=O)c1ccccn1)CCC2 | x | x | x | 1 | x | x
CCC(C(=O)NC1CCCC1)N(Cc1ccccc1Cl)C(=O)c1snc(C(N)=O)c1N (stereo not drawn) | 16 | 9 | 8 | -52 | x | x
Oc1c(Br)cc(Br)cc1C=Nc1cccnc1 | -44 | 7 | 79* | x | 36 | 5
SMILES | UBC13 polyUb | PREPL inh | Apaf-1 inh | UCH37 DUB inh | Apaf-1 inh conf2 | Rh110 interf inh | others
CN1CCN(C(=NS(=O)(=O)c2ccc(F)cc2)c2ccccc2)CC1 | x | x | x | 2 | x | x
Cc1cnc2c(c1)C(=O)c1ccccc1-2 | -7 | 4 | 4 | 1 | x | x
Cc1cc(N2CCN(c3ccc([N+](=O)[O-])c4cccnc34)CC2)c2ccccc2n1 | -8 | 7 | 60* | 10 | 47* | 2 | Apaf1 inh interf=>100
C/C(C=NNC(=O)Cn1cnc2c1c(=O)n(C)c(=O)n2C)=C\c1ccccc1 | x | x | x | 3 | x | x
CCCCCCCCC(=O)NN=Cc1cccc(Br)c1 | x | x | x | 0 | x | x
COc1cccc(C=Nn2nnnc2N)c1OCC#N | x | x | x | -14 | x | x
CCn1c(=O)cc(SCC(=O)N2CCN(C)CC2)c2ccccc21 | 15 | -4 | 0 | -2 | x | x
CC(C)(C)[C@@H]1COC(=O)[C@H](Cc2ccc(F)cc2)CC/C=C\C[C@H](CC(=O)N(CCO)Cc2ccccc2)C(=O)N1 | -3 | 41 | 27 | 0 | x | x
C=CCOC(=O)C1=C[C@@H](c2ccc(Br)cc2)C[C@@H](OCCCCO)O1 | -1 | 7 | 5 | 4 | x | x
COc1cccc(-c2[nH]nc3c2C(c2ccsc2)C(C#N)=C(N)O3)c1 (stereo not drawn) | -28 | 13 | 60* | 6 | 11 | 4
Oc1ccc(C=Nn2c(-c3ccccc3)n[nH]c2=S)cc1 | x | x | x | 6 | x | x
O=C1C(Cl)=C(N2CCC(C(=O)O)CC2)C(=O)c2ccccc21 | -59 | 17 | 75* | 78* | 53* | 2 | Apaf1 inh interf=>100
O=C1C(SCCO)=C(SCCO)C(=O)c2ccccc21 | -124 | 30 | 97* | x | 96* | 0 | Apaf1 inh interf=>100
COc1ccc2c(c1OC)C(=O)OC2CC(=NNC(N)=O)c1ccccc1 (stereo not drawn) | x | x | x | 3 | x | x
CCN1CCN(Cc2ccc(NC(=O)c3ccc(C)c(NC(=O)c4csc(-c5ccncc5)n4)c3)cc2C(F)(F)F)CC1 | 24 | 3 | 59* | -1 | 28 | 1
Cc1ccc(-c2cc(-c3ccco3)c3c(N)c(C(=O)NN)oc3n2)cc1 | -41 | -2 | 30 | 5 | x | x
O=[N+]([O-])c1c(Nc2ccccn2)cc(Cl)c2nonc12 | -146 | 28 | 91* | 9 | 28 | -2
O=C(NN=Cc1ccco1)c1ccc(NC(=O)c2ccc(Cl)cc2)cc1 | x | x | x | -5 | x | x
COC(=O)c1c(NC(=O)Cc2cccs2)sc2c1CCC(C)C2 (stereo not drawn) | 4 | -4 | 14 | -2 | x | x
CC1(OC(=O)C2CCCC2)C(=O)C=C2C=C(c3ccsc3)N(Cc3ccccc3)C=C2C1=O (stereo not drawn) | -40 | 38 | 23 | -1 | x | x
Nc1c(N2CCCC2)cc(Cl)c2nonc12 | -101 | 34 | 96* | 87* | 75* | 4 | Apaf1 inh interf=>100
NC1(C#Cc2ccc3oc(=O)c(-n4cc(-c5ccsc5)nn4)cc3c2)CCCCC1 | 28 | 9 | 48* | 2 | 14 | 7
